“Also recorded” adds a separate entry of the source.
Assays:
[1] = test system: patients with previously untreated poor-risk AML; format: in vivo
[2] = test system: patients with previously untreated poor-risk AML; test: Phase I trial of selinexor plus 7+3: response; format: in vivo, human; settings: for Median overall survival: 95% CI 3.74–NR
[3] = Plasma pharmacokinetics of selinexor; format: in vivo, human; settings: for Tmax / AUC(0-t) / Cmax: human, plasma; for AUC(0-t): AUC0–8h
gated CD34+ cells = test: Ex vivo sensitivity of patient bone marrow MNCs, flow cytometry for apoptosis; format: cell-based, human
How it was run: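 Screening bone marrow aspirates were Ficoll-enriched for mononuclear cells and plated at 3 million cells per mL. Cells were incubated 20 hours with titrated test compound, alone or combined with 40 µmol/L cytarabine or 1 µmol/L daunorubicin. Apoptosis (active caspase-3) was measured by flow cytometry on gated CD34+ cells. Of 10 samples, 2 were excluded for low viability or <5% CD34+ cells, leaving 8.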

[4] = test system: AML cell lines and AML patient cells; test: Preclinical combination studies of selinexor and daunorubicin; format: cell-based; settings: Supplementary Figs. S1 and S2, Supplementary Table S1
[5] = test system: patients with previously untreated poor-risk AML; test: G-banding cytogenetic analysis of bone marrow aspirates at follow-up; format: in vivo, human
How it was run: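 G-banding cytogenetics was done on each patient's bone marrow aspirate at diagnosis and, for most patients, at response assessment. Marrow aspirations and biopsies for response were taken between days 28 and 72 after induction or reinduction: daunorubicin/cytarabine 7+3 (or 5+2) plus oral test compound at 60 or 80 mg.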

[6] = test system: pediatric patients with relapsed or refractory acute leukemia; settings: selinexor plus fludarabine and cytarabine; cited from earlier work
[7] = 16 response eligible patients, poor-risk by NCCN criteria
[8] = 19 patients evaluable for response
[9] = treatment failure (n = 9), baseline 1, 5 not assessed

## O=C(/C=C\n1cnc(-c2cc(C(F)(F)F)cc(C(F)(F)F)c2)n1)NNc1cnccn1 [selinexor]
[1]; 21 patients, majority related to relapsed or refractory AML
  Patients who died during the treatment or follow-up phases: 62%
[1]; grade 3/4, selinexor + 7+3, 21 patients
  Grade 3/4 nonhematologic TEAE sepsis: 14%
[1]; human, in vivo
  Median time to a platelet count ≥50,000: 35 days
  Median time to absolute neutrophil count (ANC) ≥500: 26 days
  Patients with at least one grade 3/4 AE: 95%
[1]; in vivo
  Only grade 3 AE during maintenance therapy: fatigue
  Patients who experienced at least 1 TEAE: Every patient
  Patients who experienced diarrhea or hyponatremia: None
[2]; 6 patients who received a second induction (selinexor + 5+2)
  CRi after second induction: 17%
[2]; 7 evaluable patients with TP53 mutation at diagnosis (6 with complex karyotype)
  CR/CRi rate: 43%
[2]; 10 responding patients, median follow-up 28.9 months
  Median OS: not reached
[2]; 16 evaluable patients treated at the RP2D (80 mg)
  CR/CRi rate: 50%
[2]; [7]
  CR/CRi rate: 50%
  Treatment failures: 50%
[2]; 19 evaluable patients
  Evaluable patients alive at 12 months (12-month OS): 47.4%
[2]; 19 evaluable patients, median follow-up 26.9 months
  Median overall survival: 10.3 months
[2]; [8]
  CR/CRi rate (overall response rate): 53%
  Patients who achieved CR: 42%
  Patients who achieved CRi: 11%
  Treatment failures due to refractory AML: 47%
[2]; age ≥60, n = 16
  CR: 7 (44) no. (%)
  CR + CRi: 9 (56) no. (%)
  CRi: 2 (13) no. (%)
  Treatment failure: 7 (44) no. (%)
[2]; age ≥70, n = 8
  CR: 3 (38) no. (%)
  CR + CRi: 3 (38) no. (%)
  CRi: 0 (0) no. (%)
[2]; all 21 patients, median follow-up 28.9 months
  Patients alive at median follow-up: 38%
[2]; entire cohort, n = 21
  Median overall survival: 10.3 months
[2]; evaluable patients, n = 19
  CR: 8 (42.1) no. (%)
  CR + CRi: 10 (52.6) no. (%)
  CRi: 2 (10.5) no. (%)
  Treatment failure: 9 (47.4) no. (%)
[2]; median follow-up of 28.9 months
  Responders alive: 60%
[2]; median follow-up of over 2 years, all underwent allogeneic stem cell transplant in first remission
  Responding patients who remained in CR/CRi: 5 of 10
[2]; patients who had previously received a hypomethylating agent (8 patients)
  CR/CRi rate: 13%
[2]; prior HMA, n = 8
  CR: 1 (13) no. (%)
  CR + CRi: 1 (13) no. (%)
  CRi: 0 (0) no. (%)
  Treatment failure: 7 (87) no. (%)
[2]; sAML, n = 12
  CR: 3 (25) no. (%)
  CR + CRi: 4 (33) no. (%)
  CRi: 1 (8) no. (%)
  Treatment failure: 8 (67) no. (%)
[3]; day 1 versus day 15
  Exposure (based on AUC) on days 1 and 15: similar
[3]; oral, Mean Tmax, day 15, delayed absorption
  Tmax: 4 h
[3]; po, 60 mg, selinexor 60 mg oral, day 1, 4 patients
  AUC(0-t): 1.85 ± 0.972 µg·h/mL
[3]; po, 60 mg, selinexor 60 mg oral, day 15, 3 patients
  AUC(0-t): 1.71 ± 1.03 µg·h/mL
[3]; po, 60 mg, Cmax, selinexor 60 mg oral, day 1, 4 patients
  Cmax: 0.457 ± 0.196 µg/mL
[3]; po, 60 mg, Cmax, selinexor 60 mg oral, day 15, 3 patients
  Cmax: 0.392 ± 0.29 µg/mL
[3]; po, 60 mg, Mean Cmax, selinexor 60 mg oral, day 1, 4 patients
  Cmax: 1.03 µM
[3]; po, 60 mg, Tmax, selinexor 60 mg oral, day 1, 4 patients
  Tmax: 2 ± 3.2 h
[3]; po, 60 mg, Tmax, selinexor 60 mg oral, day 15, 3 patients
  Tmax: 4 ± 1.2 h
[3]; po, 80 mg, selinexor 80 mg oral, day 1, 17 patients
  AUC(0-t): 2.59 ± 1.11 µg·h/mL
[3]; po, 80 mg, selinexor 80 mg oral, day 15, 13 patients
  AUC(0-t): 2.1 ± 1.08 µg·h/mL
[3]; po, 80 mg, Cmax, selinexor 80 mg oral, day 1, 17 patients
  Cmax: 0.601 ± 0.302 µg/mL
[3]; po, 80 mg, Cmax, selinexor 80 mg oral, day 15, 13 patients
  Cmax: 0.482 ± 0.288 µg/mL
[3]; po, 80 mg, Mean Cmax, selinexor 80 mg oral, day 1, 17 patients
  Cmax: 1.36 µM
[3]; po, 80 mg, Tmax, selinexor 80 mg oral, day 1, 17 patients
  Tmax: 2 ± 2.2 h
[3]; po, 80 mg, Tmax, selinexor 80 mg oral, day 15, 13 patients
  Tmax: 4 ± 2.5 h
[3]; selinexor 60 mg oral, day 1, 4 patients
  AUC0–8h: 1,853 ng/h/mL
[3]; selinexor 80 mg oral, day 1, 17 patients
  AUC0–8h: 2,590 ng/h/mL
Gated CD34+ cells; titrated selinexor with 1 µmol/L daunorubicin, patient samples ex vivo
  Synergy between selinexor and daunorubicin: no synergy
Gated CD34+ cells; titrated selinexor with 40 µmol/L cytarabine or 1 µmol/L daunorubicin
  Effects of the combination on apoptosis: additive
[4]
  Interaction between selinexor and daunorubicin: strong synergistic interactions; also recorded: strong synergy
[5]; responders (n = 10), baseline 0
  Cytogenetics at follow-up: Chr 5 abnormalities: 0 no.
[5]; responders (n = 10), baseline 1
  Cytogenetics at follow-up: Chr 7 abnormalities: 1 no.
[5]; responders (n = 10), baseline 2
  Cytogenetics at follow-up: Other Chr abnormalities: 0 no.
[5]; responders (n = 10), baseline 3
  Cytogenetics at follow-up: Complex: 1 no.
[5]; responders (n = 10), baseline 4
  Cytogenetics at follow-up: Diploid: 8 no.
[5]; treatment failure (n = 9), baseline 0, 5 not assessed
  Cytogenetics at follow-up: Chr 7 abnormalities: 0 no.
[5]; [9]
  Cytogenetics at follow-up: Chr 5 abnormalities: 1 no.
  Cytogenetics at follow-up: Other Chr abnormalities: 0 no.
[5]; treatment failure (n = 9), baseline 3, 5 not assessed
  Cytogenetics at follow-up: Diploid: 2 no.
[5]; treatment failure (n = 9), baseline 4, 5 not assessed
  Cytogenetics at follow-up: Complex: 1 no.
[6]
  Patients who tested negative for measurable residual disease: 5 patients

— article PMC7787346 (Clinical cancer research : an official journal of the …, 2019)
